MC4R ag barr = MC4R agonists recruiting beta-arrestin, primary screen, cell-based, luminescence, agonist arm of biased-ligand search. activation, % at 8.9 µM. 360,000 tested, 0.98% active. U2OS MC4R beta-arrestin complementation; percent of melanotan II response, DMSO zero;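 active means activation above a per-plate cutoff, the mean activation of sample wells on that plate plus 3 SD, cut at about 8% in these data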
MC4R antagonist = MC4R antagonists of cAMP signaling, primary screen, cell-based, TR-FRET, antagonist arm of biased-ligand search; 360,000 tested, 0.48% active; MC4R-expressing cells, MTII-stimulated cAMP, LANCE TR-FRET; Melanocortin receptor 4 (Homo sapiens), P32245; inhibition, % at 6.5 µM;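 active means inhibition above its plate's cutoff, the mean of tested wells on that plate plus 3 SD, cut at about 29% in these data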
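Test system: U2OS cells stably expressing human melanocortin 4 receptor (MC4R); also added: Melanotan II challenge; compound: 6.5 µM single dose; timing: 30-min compound preincubation, 1-h Melanotan II challenge, 1-h detection, room temperature; signal: Eu-cAMP/anti-cAMP TR-FRET, emission 671 nm; repeats: one well per compound, no replicates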
TLR4-MyD88 BLA = inhibitors of TLR4-MyD88 association in cells, primary screen, cell-based, HeLa CL3-4, BLA complementation, FRET ratio; HeLa CL3-4 TLR4/MyD88 BLA complementation; inhibition, % at 8.4 µM; 200,000 tested, 0.18% active; AID 861, 2007; in the data active means inhibition above about 25%
MIN6 prolif = inducers of MIN6 beta-cell proliferation, primary screen, ATP luminescence, uHTS; MIN6 cells proliferation, ATPlite luminescence, 48 h; cells starved in 0.2% serum; 100% = growth in 10% serum; proliferation, % at 10 µM; 330,000 tested, 0.29% active; AID 2380, 2010;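 active means compounds whose signal lies at least 3.5 SD above the mean of all wells on their plate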
TLR9-MyD88 block = inhibitors of TLR9-MyD88 association in cells, primary screen, cell-based, CHO, BLA complementation, fluorescence; Toll-like receptor 9 (Homo sapiens) + Myeloid differentiation primary response protein …; CCF4 FRET ratio; inhibition, % at 4.98 µM; 340,000 tested, 0.21% active;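 active means inhibition above the mean over all tested compounds plus 3 SD, cut at about 21% in these data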
NOD2 RIPK2 PPI = NOD2-RIPK2 binding disruptors in cells, primary screen, fluorescence, CHO cells, BLA complementation; AID 624267, 2012; 360,000 tested, 0.38% active; inhibition, % at 4.98 µM; Receptor-interacting serine/threonine-protein kinase 2 (Homo sapiens), O43353; CCF4 ratio; in the data active means inhibition above about 21%
MC4R barr conf = MC4R beta-arrestin agonists, retest, confirmation, cell-based, luminescence, U2OS; shares compounds with MC4R ag barr; U2OS MC4R beta-arrestin recruitment; scaled DMSO 0%, Melanotan II 100%; activation, % at 8.9 µM; 2,400 tested, 31% active; AID 602192, 2012;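 active means mean activation across replicates above the hit cutoff set in the earlier primary screen, cut at about 8% in these data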
MOR DOR agonist = agonists of MOR-DOR heterodimerization, counter-screen for MC4R biased agonist project, cell-based, luminescence. shares compounds with MC4R ag barr. U2OS PathHunter beta-arrestin, beta-gal luminescence; percent of deltorphin B response, DMSO zero. activation, % at 9.2 µM. 2,400 tested, 5.8% active. AID 602194, 2012;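 active means mean activation across replicates exceeds the hit threshold derived in the earlier primary screen, cut at about 18% in these data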
Target sequence (P35372 whole entry, looked up): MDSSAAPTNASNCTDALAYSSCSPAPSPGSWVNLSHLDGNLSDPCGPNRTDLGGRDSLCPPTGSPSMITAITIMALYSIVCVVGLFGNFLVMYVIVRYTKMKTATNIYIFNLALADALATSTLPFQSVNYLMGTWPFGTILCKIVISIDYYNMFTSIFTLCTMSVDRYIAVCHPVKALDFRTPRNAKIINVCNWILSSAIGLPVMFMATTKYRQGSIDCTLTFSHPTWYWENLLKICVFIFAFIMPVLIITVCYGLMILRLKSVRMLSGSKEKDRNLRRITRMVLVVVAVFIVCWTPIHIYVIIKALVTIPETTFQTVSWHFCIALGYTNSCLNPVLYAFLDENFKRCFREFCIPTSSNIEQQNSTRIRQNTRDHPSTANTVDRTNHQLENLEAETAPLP
Target sequence (P41143 whole entry, looked up): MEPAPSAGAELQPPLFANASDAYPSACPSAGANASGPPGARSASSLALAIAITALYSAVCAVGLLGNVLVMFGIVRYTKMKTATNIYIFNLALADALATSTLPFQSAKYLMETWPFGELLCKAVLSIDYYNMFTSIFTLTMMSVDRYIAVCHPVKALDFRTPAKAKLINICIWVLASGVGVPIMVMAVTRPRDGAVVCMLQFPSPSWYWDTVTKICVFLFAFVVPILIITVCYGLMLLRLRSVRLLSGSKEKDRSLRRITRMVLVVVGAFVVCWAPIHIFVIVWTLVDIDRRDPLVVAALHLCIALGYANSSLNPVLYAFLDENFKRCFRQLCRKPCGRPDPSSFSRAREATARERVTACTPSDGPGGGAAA
A number is an active result. Hits are enriched below; roughly 2.1% of the tested compounds scored in any of these assays.

For Cn1c(CNc2nc3ccccc3n2CCN2CCCCC2)nc2ccccc21 the results were MC4R ag barr inactive, MC4R antagonist inactive, TLR4-MyD88 BLA inactive, MIN6 prolif inactive, TLR9-MyD88 block inactive and NOD2 RIPK2 PPI inactive.
CCC1CCCCN1C(=S)NC1CCCCC1 (configuration not stated) was read as MC4R ag barr inactive, MC4R antagonist inactive, TLR4-MyD88 BLA inactive, MIN6 prolif inactive, TLR9-MyD88 block inactive and NOD2 RIPK2 PPI inactive.
`CCCOC1CCCN(C(=O)c2ccc(OC3CCN(Cc4ccccn4)CC3)cc2)C1` (configuration not stated) gave MC4R ag barr inactive, MC4R antagonist inactive, MIN6 prolif inactive, TLR9-MyD88 block inactive and NOD2 RIPK2 PPI inactive.
`CN(C)c1ccc(C(=S)N2CCCCCC2)cc1` gave MC4R ag barr inactive, MC4R antagonist inactive, TLR4-MyD88 BLA inactive, MIN6 prolif inactive, TLR9-MyD88 block inactive and NOD2 RIPK2 PPI inactive.
For COC(=O)c1ccc(/C=C2\CCn3c2nc2cc(C(=O)O)ccc2c3=O)cc1 the results were MC4R ag barr inactive, MC4R antagonist inactive, MIN6 prolif inactive, TLR9-MyD88 block inactive and NOD2 RIPK2 PPI inactive.
Cc1nn(-c2ccccn2)c(C)c1Oc1ccccc1O was read as MC4R ag barr inactive, MC4R antagonist inactive, TLR4-MyD88 BLA inactive, MIN6 prolif inactive, TLR9-MyD88 block inactive and NOD2 RIPK2 PPI inactive.
`Cc1cc(OCC(=O)Nc2sc3c(c2C#N)CC(C)(C)NC3(C)C)c(C(C)C)cc1Cl` gave MC4R ag barr 14, MC4R antagonist inactive, MIN6 prolif inactive, TLR9-MyD88 block inactive, NOD2 RIPK2 PPI inactive, MC4R barr conf 8.5 and MOR DOR agonist inactive.
For CCOc1ccc(Nc2ccc(C(=O)O)cc2[N+](=O)[O-])cc1 the results were MC4R ag barr inactive, MC4R antagonist inactive, MIN6 prolif inactive, TLR9-MyD88 block inactive and NOD2 RIPK2 PPI inactive.
CCNC(=S)N/N=C/c1c(C)nn(-c2cccc(Cl)c2)c1Cl was read as MC4R ag barr 21, MC4R antagonist inactive, TLR4-MyD88 BLA inactive, MIN6 prolif inactive, TLR9-MyD88 block inactive, NOD2 RIPK2 PPI inactive, MC4R barr conf inactive and MOR DOR agonist inactive.
For CN(C)c1ccc(NC(=O)/C=C/c2c(Cl)cccc2Cl)cc1 the results were MC4R ag barr 10, MC4R antagonist inactive, TLR4-MyD88 BLA inactive, MIN6 prolif inactive, TLR9-MyD88 block inactive, NOD2 RIPK2 PPI inactive, MC4R barr conf inactive and MOR DOR agonist inactive.
`Cc1ccc(-c2nnn(CC(=O)N(CC(=O)NC3CCCC3)c3ccc(F)c(Cl)c3)n2)o1` gave MC4R ag barr 10, MC4R antagonist inactive, TLR4-MyD88 BLA inactive, MIN6 prolif inactive, TLR9-MyD88 block inactive, NOD2 RIPK2 PPI inactive, MC4R barr conf inactive and MOR DOR agonist inactive.
`COc1ccc(NC(=O)COC(=O)c2cc(C)oc2C)c([N+](=O)[O-])c1` gave MC4R ag barr 23, MC4R antagonist inactive, MIN6 prolif inactive, TLR9-MyD88 block inactive, NOD2 RIPK2 PPI inactive, MC4R barr conf inactive and MOR DOR agonist inactive.
O=C(NCc1ccc(OC(F)(F)F)cc1)c1cccc2c1C(=O)c1ccc(N3CCC(Cc4ccccc4)CC3)cc1S2(=O)=O was read as MC4R ag barr inactive, MC4R antagonist inactive, MIN6 prolif inactive, TLR9-MyD88 block inactive and NOD2 RIPK2 PPI inactive.
Screening S=C(Nc1cc(Cl)cc(Cl)c1)NC1CCN(Cc2ccccc2)CC1 returned MC4R ag barr 13, MC4R antagonist inactive, MIN6 prolif inactive, TLR9-MyD88 block inactive, NOD2 RIPK2 PPI inactive, MC4R barr conf inactive and MOR DOR agonist 22.
CC(C)C[C@@H]1COc2cc(N3CC[C@H](O)C3)ccc2S(=O)(=O)N1 was read as NOD2 RIPK2 PPI inactive.
`COc1ccccc1CNC(=O)Nc1nc(C(N)Cc2ccc(Cl)cc2)cs1` (configuration not stated) gave MC4R ag barr 25, MC4R antagonist inactive, NOD2 RIPK2 PPI inactive, MC4R barr conf 40 and MOR DOR agonist 23.
Screening O=C(O)c1ccc(/C=C/c2ccc3cccc(O)c3n2)cc1 returned MC4R ag barr inactive, MC4R antagonist inactive, TLR4-MyD88 BLA inactive, MIN6 prolif inactive, TLR9-MyD88 block inactive and NOD2 RIPK2 PPI inactive.
CCOC(=O)c1cc(-c2ccccc2)sc1NC(=O)COC(=O)c1cccc(S(N)(=O)=O)c1 was read as MC4R ag barr 16, MC4R antagonist inactive, TLR4-MyD88 BLA inactive, MIN6 prolif inactive, TLR9-MyD88 block inactive, NOD2 RIPK2 PPI inactive, MC4R barr conf 19 and MOR DOR agonist 22.
`O=C(c1ccncc1)N1CCN(S(=O)(=O)c2ccccc2Br)CC1` gave MC4R ag barr inactive, MC4R antagonist inactive, MIN6 prolif inactive, TLR9-MyD88 block inactive and NOD2 RIPK2 PPI inactive.
Cc1ccc(C)c(OCCC(=O)OCC(=O)NCCNC(=O)COC(=O)CCOc2cc(C)ccc2C)c1 was read as MC4R ag barr 11, MC4R antagonist inactive, MIN6 prolif inactive, TLR9-MyD88 block inactive, NOD2 RIPK2 PPI inactive, MC4R barr conf inactive and MOR DOR agonist inactive.
For CCCc1[nH]n(-c2ccc(F)cc2)c(=O)c1C=NCC1CCCO1 (configuration not stated) the results were MC4R ag barr inactive, MC4R antagonist inactive, TLR4-MyD88 BLA inactive, MIN6 prolif inactive, TLR9-MyD88 block inactive and NOD2 RIPK2 PPI inactive.
CCc1cc2cccc(C)c2nc1SCC(=O)c1ccc(NC(C)=O)cc1 was read as MC4R ag barr 10, MC4R antagonist inactive, TLR4-MyD88 BLA inactive, MIN6 prolif inactive, TLR9-MyD88 block inactive, NOD2 RIPK2 PPI inactive, MC4R barr conf inactive and MOR DOR agonist inactive.
CC(C)(C)n1ncc2c(=O)n(CC(=O)N3CCCC3)cnc21 was read as MC4R ag barr inactive, MC4R antagonist inactive, TLR4-MyD88 BLA inactive, MIN6 prolif inactive, TLR9-MyD88 block inactive and NOD2 RIPK2 PPI inactive.
